ChEMBL document CHEMBL2321839, “Novel limonene and citral based 2,5-disubstituted-1,3,4-oxadiazoles: a natural product coupled approach to semicarbazones for antiepileptic activity” (Bioorg Med Chem Lett, 2013)
The source made the active and inactive calls. The calls are words filed in the database; no cut-off is given here.

Tests used:
Mus musculus [1] = assay: Antiepileptic activity in Swiss albino mouse assessed as protection against maximal-electric shock-induced seizures at 300 mg/kg, ip measured after 0.5 hrs; assay type: functional, organism-based; set-up: dose 300 mg/kg
Method in brief: (§1)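 Male Swiss albino mice (18–25 g), compounds given ip at 30, 100 and 300 mg/kg. Seizures induced by maximal electroshock (MES) or subcutaneous pentylenetetrazole (scPTZ). Protection scored at 0.5 and 4.0 h after dosing.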

Rattus norvegicus [2] = assay: Antiepileptic activity in ip dosed Wistar rat assessed as protection against scSTY-induced seizures after 4 hrs; assay type: functional; settings: read-out: MED
Method in brief: (§2)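 Male Wistar rats (100–150 g), compounds given ip at 30, 100 and 300 mg/kg. Seizures induced by subcutaneous strychnine (scSTY). Activity read 0.5 and 4.0 h after dosing. Reported as the minimal dose active in at least half of the animals; a dash means no activity at 300 mg/kg.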

Mus musculus [3] = assay: Antiepileptic activity in ip dosed Swiss albino mouse assessed as protection against scPTZ-induced seizures after 4 hrs; assay type: functional; settings: read-out: MED; method in brief: as §1
Mus musculus [4] = assay: Antiepileptic activity in ip dosed Swiss albino mouse assessed as protection against maximal-electric shock-induced seizures after 4 hrs; assay type: functional; settings: read-out: MED; method in brief: as §1
Rattus norvegicus [5] = assay: Antiepileptic activity in Wistar rat assessed as GABA level in cerebellum per 100 mg at 100 mg/kg ip after 2 hrs (reference value: 23.48+/- 2.48 ug); assay type: functional; settings: route intraperitoneal
Rattus norvegicus [6] = assay: Antiepileptic activity in Wistar rat assessed as GABA level in medulla oblangata per 100 mg at 100 mg/kg ip after 2 hrs (reference value: 31.86 +/- 4.65 ug); assay type: functional, Medulla oblongata; settings: route intraperitoneal
Rattus norvegicus [7] = assay: Antiepileptic activity in Wistar rat assessed as GABA level in midbrain per 100 mg at 100 mg/kg ip after 2 hrs (reference value: 35.42 +/- 2.14 ug); assay type: functional; settings: route intraperitoneal
Mus musculus [8] = assay: Neurotoxicity against Swiss albino mouse by rotarod test at 300 mg/kg, ip after 4 hrs; assay type: toxicity, organism-based; set-up: dose 300 mg/kg, route intraperitoneal; settings: in vivo
Method in brief: (§3)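 Acute neurotoxicity tested by rotorod in male Swiss albino mice (18–25 g) given 30, 100 or 300 mg/kg ip. Read at 0.5 and 4.0 h post-dose. Result is the minimal dose causing toxicity in half or more of the animals; a dash means none up to 300 mg/kg.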

Mus musculus [9] = assay: Neurotoxicity against Swiss albino mouse by rotarod test at 300 mg/kg, ip after 0.5 hrs; assay type: toxicity, organism-based; set-up: dose 300 mg/kg, route intraperitoneal; settings: in vivo; method in brief: as §3
Rattus norvegicus [10] = assay: Antiepileptic activity in Wistar rat assessed as protection against scSTY-induced seizures at 300 mg/kg, ip measured after 0.5 hrs; assay type: functional, organism-based; set-up: dose 300 mg/kg; method in brief: as §2
Mus musculus [11] = assay: Antiepileptic activity in Swiss albino mouse assessed as protection against scPTZ-induced seizures at 300 mg/kg, ip measured after 0.5 hrs; assay type: functional, organism-based; set-up: dose 300 mg/kg; method in brief: as §1
Mus musculus [12] = assay: Antiepileptic activity in Swiss albino mouse assessed as protection against maximal-electric shock-induced seizures at 300 mg/kg, ip measured after 4 hrs; assay type: functional, organism-based; set-up: dose 300 mg/kg; method in brief: as §1
Mus musculus [13] = assay: Neurotoxicity against ip dosed Swiss albino mouse after 0.5 hrs by rotarod test; assay type: toxicity, organism-based; settings: in vivo; method in brief: as §3
Rattus norvegicus [14] = assay: Antiepileptic activity in Wistar rat assessed as protection against scSTY-induced seizures at 300 mg/kg, ip measured after 4 hrs; assay type: functional, organism-based; set-up: dose 300 mg/kg; method in brief: as §2
Mus musculus [15] = assay: Antiepileptic activity in Swiss albino mouse assessed as protection against scPTZ-induced seizures at 300 mg/kg, ip measured after 4 hrs; assay type: functional, organism-based; set-up: dose 300 mg/kg; method in brief: as §1
Mus musculus [16] = assay: Neurotoxicity against ip dosed Swiss albino mouse after 4 hrs by rotarod test; assay type: toxicity, organism-based; settings: in vivo; method in brief: as §3
Mus musculus [17] = assay: Antiepileptic activity in ip dosed Swiss albino mouse assessed as protection against maximal-electric shock-induced seizures after 0.5 hrs; assay type: functional; settings: read-out: MED; method in brief: as §1

| SMILES | Activity (Mus musculus [1]) | minimal effective dose (Rattus norvegicus [2]) [mg/kg] | minimal effective dose (Mus musculus [3]) [mg/kg] | minimal effective dose (Mus musculus [4]) [mg/kg] | Activity (Rattus norvegicus [5]) [µg] | Activity (Rattus norvegicus [6]) [µg] | Activity (Rattus norvegicus [7]) [µg] | Activity (Mus musculus [8]) | Activity (Mus musculus [9]) | Activity (Rattus norvegicus [10]) | Activity (Mus musculus [11]) | Activity (Mus musculus [12]) | MTC (Mus musculus [13]) [mg/kg] | Activity (Rattus norvegicus [14]) | Activity (Mus musculus [15]) | MTC (Mus musculus [16]) [mg/kg] | minimal effective dose (Mus musculus [17]) [mg/kg] |
| --- | --- | --- | --- | --- | --- | --- | --- | --- | --- | --- | --- | --- | --- | --- | --- | --- | --- |
| CC(C)=CC/C=C(/C)C/C=N/NC(=O)Nc1nnc(-c2ccc(O)cc2)o1 | inactive | 300 | 300 | 300 | 28.25 | 34.42 | 52.82 | Non-toxic | Non-toxic | inactive | inactive | – | – | – | – | – | – |
| CC(C)=CC/C=C(/C)C/C=N/NC(=O)Nc1nnc(-c2cccc(O)c2)o1 | inactive | – | – | – | – | – | – | Non-toxic | – | inactive | inactive | inactive | 300 | inactive | inactive | – | – |
| C=C(C)[C@@H]1CC=C(C)/C(=N/NC(=O)Nc2nnc(-c3ccccc3O)o2)C1 | inactive | – | – | 300 | – | – | – | – | Non-toxic | inactive | inactive | – | – | inactive | inactive | 300 | – |
| CC(C)=CC/C=C(/C)C/C=N/NC(=O)Nc1nnc(-c2ccccc2)o1 | inactive | – | – | – | – | – | – | – | Non-toxic | inactive | inactive | inactive | – | inactive | inactive | 300 | – |
| CC(C)=CC/C=C(/C)C/C=N/NC(=O)Nc1nnc(-c2ccc(Cl)cc2)o1 | – | – | – | 300 | – | – | – | Non-toxic | Non-toxic | inactive | inactive | – | – | inactive | inactive | – | 100 |
| C=C(C)[C@@H]1CC=C(C)/C(=N/NC(=O)Nc2nnc(-c3ccc(C)cc3)o2)C1 | inactive | – | – | 300 | – | – | – | Non-toxic | – | inactive | inactive | – | 300 | inactive | inactive | – | – |
| C=C(C)[C@@H]1CC=C(C)/C(=N/NC(=O)Nc2nnc(-c3ccc(Cl)cc3)o2)C1 | – | 300 | 300 | 300 | – | – | – | Non-toxic | Non-toxic | inactive | inactive | – | – | – | – | – | 100 |
| C=C(C)[C@@H]1CC=C(C)/C(=N/NC(=O)Nc2nnc(-c3cccc(O)c3)o2)C1 | inactive | – | 300 | – | – | – | – | Non-toxic | – | inactive | inactive | inactive | 300 | inactive | – | – | – |
| COc1ccc(-c2nnc(NC(=O)N/N=C/C/C(C)=C\CC=C(C)C)o2)cc1 | inactive | 300 | – | – | – | – | – | Non-toxic | Non-toxic | inactive | inactive | inactive | – | – | inactive | – | – |
